Assay results taken from ChEMBL document CHEMBL4673298, “Exploration of Structure-Activity Relationship of Aromatic Aldehydes Bearing Pyridinylmethoxy-Methyl Esters as Novel Antisickling Agents” (J Med Chem, 2020).
Blank lines part the entries; values can stand above or below the molecule they belong to. The source made the active and inactive calls. The calls are words filed in the database; no cut-off is given here.

Experiments:
[1] = test system: Red blood cell; experiment: Binding affinity to Hemoglobin in sickle cell RBCs from blood isolated from patient with homozygous SS assessed as increase in hemoglobin modification at 1 mM under hypoxic conditions incubated for 2 hrs […]; assay type: tissue-based; details: Homo sapiens
Procedure, shortened: (§1)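 SS blood, hematocrit 20%, incubated under air with compound (0.5, 1, 2 mM) at 37 °C for 1 h, then hypoxic (2.5% O2/97.5% N2) at 37 °C for 2 h. Cells are washed and hemolyzed. Lysate is run on weak cation-exchange HPLC to quantify Hb adduct (modified Hb). Three biological replicates, mean ± SD.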

[2] = test system: Red blood cell; experiment: Binding affinity to Hemoglobin in sickle cell RBCs from blood isolated from patient with homozygous SS assessed as increase in hemoglobin modification at 2 mM under hypoxic conditions incubated for 2 hrs […]; assay type: tissue-based; details: Homo sapiens; procedure, shortened: as §1
[3] = test system: Red blood cell; experiment: Binding affinity to Hemoglobin in sickle cell RBCs from blood isolated from patient with homozygous SS assessed as increase in hemoglobin modification under hypoxic conditions incubated for 2 hrs […]; assay type: tissue-based; details: Homo sapiens; procedure, shortened: as §1
[4] = test system: Red blood cell; experiment: Binding affinity to Hemoglobin in sickle cell RBCs from blood isolated from patient with homozygous SS assessed as increase in Hb affinity for oxygen under hypoxic conditions incubated for 2 hrs by oxygen equilibrium curve study; assay type: tissue-based; details: Homo sapiens
Procedure, shortened: (§2)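 SS blood, hematocrit 20%, incubated under air with compound (0.5, 1, 2 mM) at 37 °C for 1 h, then hypoxic (2.5% O2/97.5% N2) at 37 °C for 2 h. Cells are washed in PBS and hemolyzed hypotonically. Lysate in 0.1 M potassium phosphate pH 7.0 is run by Hemox analysis for P50. ΔP50 is given as percent of DMSO control. Three biological replicates, mean ± SD.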

[5] = Inhibition of sickling in sickle cell RBCs from blood isolated from patient with homozygous SS at 2 mM under hypoxic conditions incubated for 2 hrs; assay type: functional; details: Homo sapiens, Erythrocyte
Procedure, shortened: (§3)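 SS blood, hematocrit 20%, preincubated under air with compound (0.5, 1, 2 mM) for 1 h at 37 °C, then 2 h hypoxia (2.5% O2/97.5% N2) at 37 °C. Aliquots are fixed in 2% glutaraldehyde without air exposure. Cell morphology is scored from bright-field images at 40×. Three biological replicates, mean ± SD.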

[6] = test system: Erythrocyte; experiment: Inhibition of sickling in sickle cell RBCs from blood isolated from patient with homozygous SS under hypoxic conditions incubated for 2 hrs; assay type: functional, tissue-based; details: Homo sapiens; procedure, shortened: as §3
[7] = organism: Homo sapiens; experiment: Binding affinity to Hemoglobin in normal human whole blood assessed as increase in Hb affinity for oxygen at 2 mM by oxygen equilibrium curve study; assay type: tissue-based
Procedure, shortened: (§4)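 Normal human whole blood, hematocrit 30%, incubated with or without compound in DMSO (0.5, 1.0 or 2.0 mM; 2 mM for the time course) at 37 °C. The blood is tonometered about 7 min at 37 °C against gas with 0.804, 2.935 and 5.528% O2 (6, 20, 40 mmHg). sO2 and pO2 are read on a blood gas analyzer. ΔP50% is taken relative to no compound. Time course sampled at 1, 2, 4, 8, 12, 24 h.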

[8] = organism: Homo sapiens; experiment: Binding affinity to Hemoglobin in normal human whole blood assessed as increase in Hb affinity for oxygen incubated for 1.5 hrs by oxygen equilibrium curve study; assay type: tissue-based; procedure, shortened: as §4
[9] = test system: Red blood cell; experiment: Binding affinity to Hemoglobin in sickle cell RBCs from blood isolated from patient with homozygous SS assessed as increase in Hb affinity shift for oxygen at 2 mM under hypoxic conditions incubated for 2 hrs by oxygen equilibrium curve study; assay type: tissue-based; details: Homo sapiens; procedure, shortened: as §2
[10] = test system: Red blood cell; experiment: Binding affinity to Hemoglobin in sickle cell RBCs from blood isolated from patient with homozygous SS assessed as increase in Hb affinity shift for oxygen at 1 mM under hypoxic conditions incubated for 2 hrs by oxygen equilibrium curve study; assay type: tissue-based; details: Homo sapiens; procedure, shortened: as §2
[11] = test system: Red blood cell; experiment: Binding affinity to Hemoglobin in sickle cell RBCs from blood isolated from patient with homozygous SS assessed as increase in hemoglobin modification at 0.5 mM under hypoxic conditions incubated for 2 hrs […]; assay type: tissue-based; details: Homo sapiens; procedure, shortened: as §1
[12] = Inhibition of sickling in sickle cell RBCs from blood isolated from patient with homozygous SS at 1 mM under hypoxic conditions incubated for 2 hrs; assay type: functional; details: Homo sapiens, Erythrocyte; procedure, shortened: as §3
[13] = Inhibition of sickling in sickle cell RBCs from blood isolated from patient with homozygous SS at 0.5 mM under hypoxic conditions incubated for 2 hrs; assay type: functional; details: Homo sapiens, Erythrocyte; procedure, shortened: as §3
[14] = test system: Red blood cell; experiment: Binding affinity to Hemoglobin in sickle cell RBCs from blood isolated from patient with homozygous SS assessed as increase in Hb affinity shift for oxygen at 0.5 mM under hypoxic conditions incubated for 2 hrs by oxygen equilibrium curve study; assay type: tissue-based; details: Homo sapiens; procedure, shortened: as §2
[15] = Induction of in-vivo hemoglobin-O2 affinity shifts in C57BL/6 mouse at 150 mg/kg, ip dosed as single administration measured after 6 hrs by oxygen equilibrium curve study; assay type: functional
Procedure, shortened: (§5)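 C57BL/6 mice (3 male, 3 female) receive a single intraperitoneal dose of 150 mg/kg. Blood is drawn by submandibular bleeding before dosing and at 1, 3 and 6 h, then hemolyzed. Hb modification and Hb-O2 affinity shift are measured; n = 6.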

[16] = test system: Mus musculus; experiment: Induction of in-vivo hemoglobin-O2 affinity shifts in C57BL/6 mouse at 150 mg/kg, ip dosed as single administration measured after 3 to 6 hrs by oxygen equilibrium curve study; assay type: functional, organism-based; details: time 3-6 hrs, TDE = time-dependent effect; procedure, shortened: as §5
[17] = test system: Mus musculus; experiment: Induction of in-vivo modification of intracellular hemoglobin in C57BL/6 mouse at 150 mg/kg, ip dosed as single administration measured after 1 to 6 hrs by cation-exchange HPLC analysis; assay type: functional, organism-based; details: time 1-6 hrs, TDE = time-dependent effect; procedure, shortened: as §5
[18] = Stability in human whole blood assessed as parent compound level at 1 mM incubated for 24 hrs by reversed-phase HPLC analysis; assay type: ADME, tissue-based; details: read-out: Stabilty
Procedure, shortened: (§6)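 Normal whole blood, hematocrit 30%, incubated with or without compound at 0.5 or 1 mM at 37 °C. Aliquots taken at 0, 4, 8, 24 h are deproteinized with 0.1 M formic acid in acetonitrile at 60–65 °C for 30 min, centrifuged and filtered. Reversed-phase C18 HPLC uses a 0.1% formic acid water/acetonitrile gradient, detection at 261 nm. Parent and carboxylic acid analogue are quantified; the acid serves as reference.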

[19] = Stability in human whole blood assessed as parent compound level at 0.5 mM incubated for 24 hrs by reversed-phase HPLC analysis; assay type: ADME, tissue-based; details: read-out: Stabilty; procedure, shortened: as §6
[20] = Drug metabolism in human whole blood assessed as carboxylic acid analogue formation at 0.5 to 1 mM incubated up to 24 hrs by reversed-phase HPLC analysis; assay type: ADME, tissue-based; details: 1000 µM, dose 0.5-1 mM; procedure, shortened: as §6
[21] = Induction of in-vivo modification of intracellular hemoglobin in C57BL/6 mouse at 150 mg/kg, ip dosed as single administration measured after 6 hrs by cation-exchange HPLC analysis

SMILES: COC(=O)c1ccnc(COc2cccc(O)c2C=O)c1
Activity [1]: > 80%
Activity [2]: < 100%
Activity [3]: Dose-dependent effect
Activity [4]: Dose-dependent effect
inhibition at 2000 µM [5]: > 90%
inhibition [6]: Dose-dependent effect
Activity ([7]; TDE = time-dependent effect): Tde
Activity [8]: Dose-dependent effect

SMILES: COC(=O)c1cncc(COc2ccc(OC)cc2C=O)c1
Activity [1]: 60%
Activity [2]: < 100%
Activity [3]: Dose-dependent effect
Activity [4]: Dose-dependent effect
inhibition at 2000 µM [5]: > 90%
inhibition [6]: Dose-dependent effect
Activity ([7]; TDE = time-dependent effect): Tde
Activity [8]: Dose-dependent effect

SMILES: COC(=O)c1cccnc1COc1ccc(OC)cc1C=O
Activity [9]: 21.3%
Activity [10]: 12.8%
Activity [11]: 32.1%
Activity [1]: 49.9%
Activity [2]: 67.5%
Activity [3]: Dose-dependent effect
Activity [4]: Dose-dependent effect
inhibition at 1000 µM [12]: 71.7%
inhibition at 2000 µM [5]: 99%
inhibition at 500 µM [13]: 41.8%
inhibition [6]: Dose-dependent effect
Activity ([7]; TDE = time-dependent effect): Tde
Activity [14]: 5.9%
Activity [8]: Dose-dependent effect

remaining at 24 h, 1000 µM [18]: 78%
remaining at 24 h, 500 µM [19]: 81%
Drug metabolism [20]: Metabolite_Detected
SMILES: COC(=O)c1cccnc1COc1cccc(O)c1C=O
Activity [15]: 14.5%
Activity [16]: Tde
Activity [17]: Tde
Activity [9]: 39.6%
Activity [10]: 18.8%
Activity [11]: 46%
Activity [1]: 64.4%
Activity [2]: 90.8%
Activity [3]: Dose-dependent effect
Activity [4]: Dose-dependent effect
inhibition at 1000 µM [12]: 70.6%
inhibition at 2000 µM [5]: 98.8%
inhibition at 500 µM [13]: 43.3%
inhibition [6]: Dose-dependent effect
Activity ([7]; TDE = time-dependent effect): Tde
Activity [14]: 12.2%
Activity [8]: Dose-dependent effect
Activity [21]: 16.9%

SMILES: COC(=O)c1ccc(COc2ccc(OC)cc2C=O)nc1
Activity [7]: inactive
Activity [8]: inactive

SMILES: COC(=O)c1ncccc1COc1cccc(O)c1C=O
Activity [3]: Dose-dependent effect
Activity [4]: Dose-dependent effect
inhibition at 2000 µM [5]: > 90%
inhibition [6]: Dose-dependent effect
Activity [7]: inactive
Activity [8]: inactive

SMILES: COC(=O)c1ncccc1COc1ccc(OC)cc1C=O
Activity [9]: 25.4%
Activity [10]: 13.9%
Activity [11]: 30.2%
Activity [1]: 62.3%
Activity [2]: 79.2%
Activity [3]: Dose-dependent effect
Activity [4]: Dose-dependent effect
inhibition at 1000 µM [12]: 97.7%
inhibition at 2000 µM [5]: 99.1%
inhibition at 500 µM [13]: 37.6%
inhibition [6]: Dose-dependent effect
Activity [7]: inactive
Activity [14]: 4.4%
Activity [8]: inactive

SMILES: COc1ccc(OCc2cccc(CO)n2)c(C=O)c1
Activity [15]: 1%
Activity [16]: Tde
Activity [17]: Tde
Activity [1]: 60%
Activity [2]: 80%
Activity [3]: Dose-dependent effect
Activity [4]: Dose-dependent effect
inhibition at 1000 µM [12]: 47%
inhibition at 2000 µM [5]: > 90%
inhibition at 500 µM [13]: 26%
inhibition [6]: Dose-dependent effect
Activity [21]: 1.5%

SMILES: COC(=O)c1cccc(COc2ccc(OC)cc2C=O)n1
Activity [9]: 37.1%
Activity [10]: 20.1%
Activity [11]: 20.9%
Activity [1]: 41.7%
Activity [2]: 63.8%
Activity [3]: Dose-dependent effect
Activity [4]: Dose-dependent effect
inhibition at 1000 µM [12]: 48.2%
inhibition at 2000 µM [5]: 88%
inhibition at 500 µM [13]: 17.5%
inhibition [6]: Dose-dependent effect
Activity [7]: inactive
Activity [14]: 4.8%
Activity [8]: inactive

SMILES: COC(=O)c1ccc(COc2cccc(O)c2C=O)nc1
Activity [7]: inactive
Activity [8]: inactive

SMILES: COC(=O)c1ccc(COc2cccc(O)c2C=O)cn1
Activity [9]: 60.1%
Activity [10]: 44.2%
Activity [11]: 47.8%
Activity [1]: 92.5%
Activity [2]: 100%
Activity [3]: Dose-dependent effect
Activity [4]: Dose-dependent effect
inhibition at 1000 µM [12]: 90.7%
inhibition at 2000 µM [5]: 98.9%
inhibition at 500 µM [13]: 39.5%
inhibition [6]: Dose-dependent effect
Activity ([7]; TDE = time-dependent effect): Tde
Activity [14]: 16.3%
Activity [8]: Dose-dependent effect

SMILES: CC(C)n1nccc1-c1ncccc1COc1cccc(O)c1C=O [VOXELOTOR]
Activity [10]: 80%
Activity [11]: 55%
Activity [1]: 100%
inhibition at 1000 µM [12]: 98%
inhibition at 500 µM [13]: 56%
Activity [14]: 41%

remaining at 24 h, 1000 µM [18]: 83%
remaining at 24 h, 500 µM [19]: 89%
Drug metabolism [20]: Metabolite_Detected
SMILES: COC(=O)c1cccc(COc2cccc(O)c2C=O)n1
Activity [15]: 5.5%
Activity [16]: Tde
Activity [17]: Tde
Activity [9]: 48.6%
Activity [10]: 29.2%
Activity [11]: 29.2%
Activity [1]: 81.1%
Activity [2]: 100%
Activity [3]: Dose-dependent effect
Activity [4]: Dose-dependent effect
inhibition at 1000 µM [12]: 54.2%
inhibition at 2000 µM [5]: 93.2%
inhibition at 500 µM [13]: 7.6%
inhibition [6]: Dose-dependent effect
Activity [7]: inactive
Activity [14]: 5.4%
Activity [8]: inactive
Activity [21]: 9.6%

SMILES: COC(=O)c1ccc(COc2ccc(OC)cc2C=O)cn1
Activity [9]: 32.3%
Activity [10]: 19.5%
Activity [11]: 36.1%
Activity [1]: 64%
Activity [2]: 81.3%
Activity [3]: Dose-dependent effect
Activity [4]: Dose-dependent effect
inhibition at 1000 µM [12]: 81.6%
inhibition at 2000 µM [5]: 96.5%
inhibition at 500 µM [13]: 29.1%
inhibition [6]: Dose-dependent effect
Activity ([7]; TDE = time-dependent effect): Tde
Activity [14]: 9.9%
Activity [8]: Dose-dependent effect

SMILES: COC(=O)c1cncc(COc2cccc(O)c2C=O)c1
Activity [1]: 60%
Activity [2]: < 100%
Activity [3]: Dose-dependent effect
Activity [4]: Dose-dependent effect
inhibition at 2000 µM [5]: > 90%
inhibition [6]: Dose-dependent effect
